Our source for the Activity and IC50 values is ChEMBL document CHEMBL1146182, “Synthesis and cytotoxic evaluation of combretafurans, potential scaffolds for dual-action antitumoral agents” (J Med Chem, 2006).

Molecules are shown by their SMILES. The source made the active and inactive calls. The calls are words filed in the database; no cut-off is given here.

In assay [1] the test system is SH-SY5Y. As to the kind of experiment: Cell cycle arrest in SHSY5Y cells by accumulation at S phase after 8 hrs. It counts as functional, Homo sapiens.
Assay [2] deals with SH-SY5Y. As to the kind of experiment: Cell cycle arrest in SHSY5Y cells by accumulation at G2 phase after 4 hrs. It counts as functional, Homo sapiens.
The test system of assay [3] is SH-SY5Y. Description: Cell cycle arrest in SHSY5Y cells by accumulation at G2 phase after 24 hrs. It counts as functional, Homo sapiens.
For assay [4], the system named is SH-SY5Y. Description: Cell cycle arrest in SHSY5Y cells by accumulation at G2 phase after 8 hrs. It counts as functional, Homo sapiens.
In assay [5] the test system is SH-SY5Y. As to the kind of experiment: Cell cycle arrest in SHSY5Y cells by accumulation at S phase after 4 hrs. The format is functional, Homo sapiens.
Assay [6] relates to SH-SY5Y. As to the kind of experiment: Cell cycle arrest in SHSY5Y cells by accumulation at G2 phase after 12 hrs. It counts as functional, Homo sapiens.
Assay [7] deals with SH-SY5Y. As to the kind of experiment: Cell cycle arrest in SHSY5Y cells by accumulation at G1 phase after 24 hrs. It counts as functional, Homo sapiens.
Assay [8] concerns SH-SY5Y. As to the kind of experiment: Cytotoxicity against SHSY5Y cell line by MTT assay. The format is functional, cell-based. The conditions noted are these: Homo sapiens. Background: Formazan colour is commonly taken as a measure of viable cells.
For assay [9], the system named is SH-SY5Y. Description: Cell cycle arrest in SHSY5Y cells by accumulation at G1 phase after 4 hrs. The format is functional, Homo sapiens.
Assay [10] relates to SH-SY5Y. Description: Cell cycle arrest in SHSY5Y cells by accumulation at S phase after 12 hrs. It counts as functional, Homo sapiens.
The subject of assay [11] is SH-SY5Y. As to the kind of experiment: Cell cycle arrest in SHSY5Y cells by accumulation at S phase after 24 hrs. The format is functional, Homo sapiens.
The target of assay [12] is T1, Tubulin (Homo sapiens) (UniProt P68371+Q9H4B7+P0DPH7+P68366+Q13509+Q71U36+P04350+Q3ZCM7+P07437+P68363+Q9BQE3+Q6PEY2+Q13885+Q9BVA1+Q9BUF5). As to the kind of experiment: Inhibition of tubulin polymerization. The format is protein-complex assay. The method in brief: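 Whole-cell (in vivo) tubulin polymerization assay in neuroblastoma cells. Cells are incubated overnight with a high inhibitor concentration. Proteins are then extracted in the presence of paclitaxel so that the tubulin polymerization state is frozen at extraction.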

In assay [13] the test system is SH-SY5Y. As to the kind of experiment: Cell cycle arrest in SHSY5Y cells by accumulation at G1 phase after 8 hrs. It counts as functional, Homo sapiens.
The test system of assay [14] is SH-SY5Y. Description: Cell cycle arrest in SHSY5Y cells by accumulation at G1 phase after 12 hrs. The format is functional, Homo sapiens.
Assay [15] deals with T1, Tubulin (Homo sapiens). As to the kind of experiment: Induction of tubulin depolymerization at 2.9 nM after 24 hrs. It counts as protein-complex assay.
In assay [16] the target is T1, Tubulin (Homo sapiens). Description: Induction of tubulin depolymerization at 35.8 nM after 24 hrs. The format is protein-complex assay.
The target in assay [17] is T1, Tubulin (Homo sapiens). As to the kind of experiment: Induction of tubulin depolymerization at 231 nM after 24 hrs. It counts as protein-complex assay.
Assay [18] deals with SH-SY5Y. As to the kind of experiment: Cytotoxicity against SHSY5Y cell line upto 1 uM by MTT assay. It counts as functional, cell-based. The conditions noted are these: Homo sapiens.

Turning to `COc1ccc(/C=C\c2cc(OC)c(OC)c(OC)c2)cc1O` [COMBRETASTATIN A4], the Activity in the assay with SH-SY5Y [1] came to 79%; with SH-SY5Y [2] it was 82%; in the assay on SH-SY5Y [3] it was 92%; in the assay with SH-SY5Y [4], 55%; in the assay on SH-SY5Y [5] it was 49%; in the assay on SH-SY5Y [6], 52%. The Activity was determined as 25% in the assay on SH-SY5Y [7]; 69% in the assay on SH-SY5Y [9]; 83% with SH-SY5Y [10]; 83% with SH-SY5Y [11]; 66% in the assay on SH-SY5Y [13]; 64% in the assay with SH-SY5Y [14]. The compound also returned a half-maximal inhibitory concentration (IC50) in the assay with SH-SY5Y [8] of 1.6 nM. The outcome on Tubulin (Homo sapiens) [12] was Active.
`COc1ccc(-c2cocc2-c2cc(OC)c(OC)c(OC)c2)cc1O`: the Activity in the assay with SH-SY5Y [1] is given as 58%; in the assay on SH-SY5Y [2], 33%; in the assay with SH-SY5Y [3], 45%; in the assay with SH-SY5Y [4], 55%; with SH-SY5Y [5] it was 53%; with SH-SY5Y [6] it was 38%. Further, the Activity with SH-SY5Y [7] is on record as 70%; in the assay on SH-SY5Y [9] it was 33%; with SH-SY5Y [10], 43%; in the assay on SH-SY5Y [11], 85%; in the assay with SH-SY5Y [13] it was 87%; in the assay with SH-SY5Y [14], 47%. Further, half-maximal inhibition in the assay with SH-SY5Y [8] (IC50) required 2.9 nM. Besides, the result on Tubulin (Homo sapiens) [12] and at Tubulin (Homo sapiens) [15] was Active.
Consider `COc1ccc(-c2coc(C=O)c2-c2cc(OC)c(OC)c(OC)c2)cc1`, for which the Activity was 46% with SH-SY5Y [1]; 41% with SH-SY5Y [2]; 81% with SH-SY5Y [3]; 25% in the assay with SH-SY5Y [4]; 54% in the assay on SH-SY5Y [5]; 55% in the assay on SH-SY5Y [6]. For the same compound, the Activity was 58% in the assay with SH-SY5Y [7]; 53% in the assay on SH-SY5Y [9]; 39% in the assay with SH-SY5Y [10]; 78% in the assay with SH-SY5Y [11]; 74% in the assay with SH-SY5Y [13]; 50% with SH-SY5Y [14]. This compound also registered an IC50 in the assay on SH-SY5Y [8] of 35.8 nM. The result at Tubulin (Homo sapiens) [16] was inactive. Moreover, at Tubulin (Homo sapiens) [12], the result was Active.
On to `COc1ccc(-c2c(-c3cc(OC)c(OC)c(OC)c3)coc2/C=N/NC(=O)CCCC(=O)O)cc1`, for which it took 1670 nM to reach half-maximal inhibition with SH-SY5Y [8] (IC50). Besides, the result at Tubulin (Homo sapiens) [12] was Active.
In the same order, the values of `COc1ccc(-c2cocc2-c2cc(OC)c(OC)c(OC)c2)cc1N` are 5.1 nM and “Active”.
`COc1ccc(-c2cocc2-c2cc(OC)c(OC)c(OC)c2)cc1[N+](=O)[O-]` returned an IC50 with SH-SY5Y [8] of 245 nM. Moreover, the result at Tubulin (Homo sapiens) [12] was Active.
For `COc1ccc(-c2c(-c3cc(OC)c(OC)c(OC)c3)coc2C=O)cc1`, the Activity in the assay with SH-SY5Y [1] came out at 84%; with SH-SY5Y [2] it was 62%; with SH-SY5Y [3], 25%; with SH-SY5Y [4], 23%; with SH-SY5Y [5], 54%; with SH-SY5Y [6], 82%. The Activity in the assay with SH-SY5Y [7] was 77%; with SH-SY5Y [9], 32%; with SH-SY5Y [10] it was 79%; in the assay on SH-SY5Y [11], 29%; with SH-SY5Y [13] it was 93%; in the assay with SH-SY5Y [14], 42%. For the same compound, the outcome on Tubulin (Homo sapiens) [17] and on Tubulin (Homo sapiens) [12] was Active. For the same compound, the IC50 with SH-SY5Y [8] was 231 nM.
In the case of `COc1cc(-c2cocc2-c2ccc3c(c2)OCO3)cc(OC)c1OC`, the result on Tubulin (Homo sapiens) [12] was Active. The result in the assay with SH-SY5Y [18] was inactive.
As to `COc1ccc(-c2cocc2-c2cc(OC)c(OC)c(OC)c2)cc1`, 39 nM corresponded to half-maximal inhibition in the assay on SH-SY5Y [8] (IC50).

Broadly, the IC50 is the concentration that inhibits the measured activity by half. Read a low IC50 as greater potency.
